The record followed here is ChEMBL document CHEMBL5260841, “Discovery of N-(4-(6-Acetamidopyrimidin-4-yloxy)phenyl)-2-(2-(trifluoromethyl)phenyl)acetamide (CHMFL-FLT3-335) as a Potent FMS-like Tyrosine Kinase 3 Internal Tandem Duplication (FLT3-ITD) Mutant Selective Inhibitor for Acute Myeloid Leukemia” (J Med Chem, 2019).

Data set [1] is described as follows: AUC (0 to infinity) in Sprague-Dawley rat at 10 mg/kg, po. The data set is classed as ADME, organism-based. On the set-up: dose 10 mg/kg, route po. To be noted: in vivo. The procedure, abridged:
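Sprague-Dawley rats dosed IV at 1 mg/kg or by oral gavage at 10 mg/kg. Parameters from plasma exposure: AUC(0-t), AUC(0-∞), MRT, T1/2, Tmax, Vz, CLz, Cmax. Values are mean ± SD from three animals.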

The subject of data set [2] is MV4-11. Briefly: Antitumor activity against human MV4-11 cells xenografted in nu/nu mouse assessed as suppression of cell proliferation administered orally via gavage for 28 days by ki67 staining based immunohistochemical analysis. Format: functional. Conditions: dose 25-100 mg/kg/day, route po, time 28.0 day. The procedure, abridged:
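Tumours taken from MV4-11 xenograft mice after 28 days of daily oral dosing. Tissue stained with HE, Ki-67 (proliferation) and TUNEL (apoptosis), and treated groups compared with the vehicle group.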

The test system of data set [3] is BaF3. Briefly: Antiproliferative activity against mouse BaF3 cells transfected with TEL fused FLT3 Y842H mutant assessed as cell growth inhibition incubated for 72 hrs by CCK-8 assay. Format: functional. Put shortly: (§1)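 Kinase-transformed isogenic BaF3 lines grown in RPMI 1640 with 10% FBS, 2% L-glutamine and pen/strep at 37 °C, 5% CO2. Seeded at 1500-3000 cells/well and treated with a compound concentration series for 72 h. Viability read by CCK8 absorbance at 450 nm.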
On the technique in general: Tetrazolium dyes change colour on reduction, which living cells bring about.

The target of data set [4] is Platelet-derived growth factor receptor alpha (Homo sapiens, UniProt P16234). Briefly: Inhibition of PDGFRalpha (unknown origin) assessed as residual activity at 1 uM preincubated for 60 mins followed by ATP addition and measured after 1 hr by ADP-Glo assay relative to control. Conditions: time 2.0 hrs. In general terms: ADP-Glo turns the ADP formed in a reaction into a luminescent signal.
Platelet-derived growth factor receptor alpha, sequence (P16234 whole entry): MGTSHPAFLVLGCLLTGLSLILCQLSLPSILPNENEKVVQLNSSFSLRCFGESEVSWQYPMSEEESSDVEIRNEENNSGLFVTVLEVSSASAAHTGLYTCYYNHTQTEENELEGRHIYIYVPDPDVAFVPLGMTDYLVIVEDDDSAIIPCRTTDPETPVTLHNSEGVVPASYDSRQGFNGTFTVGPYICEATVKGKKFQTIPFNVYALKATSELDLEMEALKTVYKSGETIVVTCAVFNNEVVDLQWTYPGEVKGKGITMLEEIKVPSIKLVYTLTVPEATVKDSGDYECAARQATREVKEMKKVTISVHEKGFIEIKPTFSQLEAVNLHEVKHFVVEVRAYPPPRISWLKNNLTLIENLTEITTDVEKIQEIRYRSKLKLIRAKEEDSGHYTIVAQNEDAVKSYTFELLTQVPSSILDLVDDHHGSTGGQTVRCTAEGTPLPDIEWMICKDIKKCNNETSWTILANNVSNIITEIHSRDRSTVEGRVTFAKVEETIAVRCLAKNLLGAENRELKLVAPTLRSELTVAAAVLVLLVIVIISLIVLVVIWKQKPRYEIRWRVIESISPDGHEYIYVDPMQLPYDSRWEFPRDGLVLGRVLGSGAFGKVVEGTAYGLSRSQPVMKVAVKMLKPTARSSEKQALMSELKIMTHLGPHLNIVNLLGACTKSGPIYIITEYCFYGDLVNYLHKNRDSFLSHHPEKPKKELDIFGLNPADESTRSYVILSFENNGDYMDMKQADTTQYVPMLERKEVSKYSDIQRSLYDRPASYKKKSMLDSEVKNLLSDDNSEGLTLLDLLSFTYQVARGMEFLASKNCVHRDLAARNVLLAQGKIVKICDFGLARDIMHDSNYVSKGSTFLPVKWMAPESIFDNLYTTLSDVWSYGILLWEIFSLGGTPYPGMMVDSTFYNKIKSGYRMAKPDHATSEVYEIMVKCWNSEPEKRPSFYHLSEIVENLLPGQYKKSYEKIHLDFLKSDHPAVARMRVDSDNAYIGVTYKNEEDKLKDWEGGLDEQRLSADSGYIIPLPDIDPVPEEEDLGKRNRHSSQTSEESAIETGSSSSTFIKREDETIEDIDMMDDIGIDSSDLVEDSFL

The target in data set [5] is Macrophage colony-stimulating factor 1 receptor (Homo sapiens, UniProt P07333). Kind of data set: Inhibition of CSF1R (unknown origin) assessed as residual activity at 1 uM preincubated for 60 mins followed by ATP addition and measured after 1 hr by ADP-Glo assay relative to control. Conditions: time 2.0 hrs.
Macrophage colony-stimulating factor 1 receptor, sequence (P07333 whole entry): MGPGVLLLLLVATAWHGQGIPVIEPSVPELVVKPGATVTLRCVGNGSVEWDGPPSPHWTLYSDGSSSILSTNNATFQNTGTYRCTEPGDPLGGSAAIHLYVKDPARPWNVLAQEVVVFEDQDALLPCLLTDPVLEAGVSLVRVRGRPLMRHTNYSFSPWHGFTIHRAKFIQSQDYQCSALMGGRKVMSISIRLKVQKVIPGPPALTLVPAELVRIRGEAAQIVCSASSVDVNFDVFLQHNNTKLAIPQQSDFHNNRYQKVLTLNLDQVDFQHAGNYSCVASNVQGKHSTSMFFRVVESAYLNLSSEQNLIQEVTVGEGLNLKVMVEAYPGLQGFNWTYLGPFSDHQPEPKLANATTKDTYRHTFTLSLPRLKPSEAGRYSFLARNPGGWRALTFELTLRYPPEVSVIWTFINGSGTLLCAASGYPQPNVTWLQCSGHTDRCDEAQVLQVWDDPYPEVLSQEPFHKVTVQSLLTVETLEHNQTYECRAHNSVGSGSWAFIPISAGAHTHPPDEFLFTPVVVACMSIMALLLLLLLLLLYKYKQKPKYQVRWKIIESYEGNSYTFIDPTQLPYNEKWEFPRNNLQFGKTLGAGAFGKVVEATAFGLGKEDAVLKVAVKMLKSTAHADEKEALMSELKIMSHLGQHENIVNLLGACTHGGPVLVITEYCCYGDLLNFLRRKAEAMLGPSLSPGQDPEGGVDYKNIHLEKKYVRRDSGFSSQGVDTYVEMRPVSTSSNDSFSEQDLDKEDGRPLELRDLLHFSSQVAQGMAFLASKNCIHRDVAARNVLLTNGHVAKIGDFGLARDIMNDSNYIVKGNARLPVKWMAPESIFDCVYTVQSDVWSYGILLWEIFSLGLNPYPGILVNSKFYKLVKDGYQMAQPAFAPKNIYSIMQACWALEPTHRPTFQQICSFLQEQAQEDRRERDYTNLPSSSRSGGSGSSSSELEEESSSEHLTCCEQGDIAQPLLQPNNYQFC
Data set [6] deals with Platelet-derived growth factor receptor beta (Homo sapiens, UniProt P09619). Kind of data set: Inhibition of PDGFRbeta (unknown origin) preincubated for 60 mins followed by ATP addition and measured after 1 hr by ADP-Glo assay. Put shortly: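 ADP-Glo luminescence assay. Kinase was preincubated with compound for 60 min at room temperature, then ATP/substrate was added and the reaction ran 1 h at 37 °C. ADP-Glo reagent was added for 40 min, then detection reagent for 30 min, and luminescence was read. Enzyme and ATP per target: KIT 20 ng/µL, 50 µM ATP; PDGFRα 2.5 ng/µL, 25 µM ATP; PDGFRβ 1.25 ng/µL, 25 µM ATP. IC50 was taken from the dose-response fit.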
Platelet-derived growth factor receptor beta, sequence (P09619 whole entry): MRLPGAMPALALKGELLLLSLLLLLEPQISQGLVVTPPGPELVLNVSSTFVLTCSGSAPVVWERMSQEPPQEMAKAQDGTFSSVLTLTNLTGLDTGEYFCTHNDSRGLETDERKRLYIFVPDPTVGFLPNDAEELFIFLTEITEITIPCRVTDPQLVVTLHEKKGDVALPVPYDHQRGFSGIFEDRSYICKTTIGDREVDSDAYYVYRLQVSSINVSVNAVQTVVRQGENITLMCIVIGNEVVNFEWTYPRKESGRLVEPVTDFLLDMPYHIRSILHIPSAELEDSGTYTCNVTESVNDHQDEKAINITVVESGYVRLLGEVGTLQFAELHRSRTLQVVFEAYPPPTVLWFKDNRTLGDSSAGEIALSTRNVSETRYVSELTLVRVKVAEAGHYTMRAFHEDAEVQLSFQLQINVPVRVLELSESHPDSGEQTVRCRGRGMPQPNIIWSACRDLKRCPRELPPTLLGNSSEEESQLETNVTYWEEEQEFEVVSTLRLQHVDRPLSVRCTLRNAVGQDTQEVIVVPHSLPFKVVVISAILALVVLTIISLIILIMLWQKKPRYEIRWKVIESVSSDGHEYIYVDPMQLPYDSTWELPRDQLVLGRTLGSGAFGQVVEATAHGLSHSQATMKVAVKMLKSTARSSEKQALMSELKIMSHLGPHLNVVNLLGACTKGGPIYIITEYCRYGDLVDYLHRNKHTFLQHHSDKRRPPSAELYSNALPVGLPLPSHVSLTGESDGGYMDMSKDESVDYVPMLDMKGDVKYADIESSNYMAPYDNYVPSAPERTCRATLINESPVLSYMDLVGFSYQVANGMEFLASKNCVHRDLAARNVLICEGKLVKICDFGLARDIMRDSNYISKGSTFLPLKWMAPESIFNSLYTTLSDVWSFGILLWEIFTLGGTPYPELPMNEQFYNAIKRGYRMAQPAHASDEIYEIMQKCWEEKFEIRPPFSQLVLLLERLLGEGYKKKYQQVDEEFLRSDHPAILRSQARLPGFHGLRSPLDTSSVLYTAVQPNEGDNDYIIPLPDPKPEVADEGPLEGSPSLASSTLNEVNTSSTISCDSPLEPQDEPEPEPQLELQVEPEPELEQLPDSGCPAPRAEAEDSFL

Data set [7] concerns the target T1, Receptor-type tyrosine-protein kinase FLT3 (Homo sapiens, UniProt P36888).
T1 sequence (P36888 whole entry): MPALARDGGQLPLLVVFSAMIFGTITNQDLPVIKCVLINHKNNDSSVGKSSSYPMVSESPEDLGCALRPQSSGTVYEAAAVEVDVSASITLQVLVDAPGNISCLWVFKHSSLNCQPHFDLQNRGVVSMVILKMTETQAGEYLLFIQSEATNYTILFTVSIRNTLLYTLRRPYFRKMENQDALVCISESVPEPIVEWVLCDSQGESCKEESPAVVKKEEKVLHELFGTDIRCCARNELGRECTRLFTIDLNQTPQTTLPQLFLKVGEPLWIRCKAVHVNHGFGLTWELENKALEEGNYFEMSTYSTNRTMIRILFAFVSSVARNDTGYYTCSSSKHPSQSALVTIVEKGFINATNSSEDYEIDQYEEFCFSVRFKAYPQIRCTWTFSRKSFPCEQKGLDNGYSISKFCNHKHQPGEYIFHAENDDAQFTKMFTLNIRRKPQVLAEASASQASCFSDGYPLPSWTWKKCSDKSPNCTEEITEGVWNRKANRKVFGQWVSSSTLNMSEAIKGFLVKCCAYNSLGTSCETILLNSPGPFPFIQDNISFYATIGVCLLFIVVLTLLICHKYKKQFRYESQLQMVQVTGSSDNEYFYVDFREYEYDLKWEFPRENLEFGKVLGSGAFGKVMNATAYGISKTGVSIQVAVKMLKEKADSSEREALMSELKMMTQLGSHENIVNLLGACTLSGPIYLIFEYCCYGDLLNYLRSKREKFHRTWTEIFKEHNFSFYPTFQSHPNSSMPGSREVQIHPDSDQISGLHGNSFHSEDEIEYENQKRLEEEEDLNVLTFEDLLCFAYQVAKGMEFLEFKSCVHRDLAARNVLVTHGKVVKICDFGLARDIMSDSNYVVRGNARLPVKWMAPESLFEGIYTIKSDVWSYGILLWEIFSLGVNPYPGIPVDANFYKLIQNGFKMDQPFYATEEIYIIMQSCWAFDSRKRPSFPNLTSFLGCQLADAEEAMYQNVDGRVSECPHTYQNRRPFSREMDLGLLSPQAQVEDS
Briefly: Inhibition of FLT3 (unknown origin) preincubated for 60 mins followed by ATP addition and measured after 1 hr by ADP-Glo assay.

For data set [8], the system named is BaF3. Briefly: Antiproliferative activity against mouse BaF3 cells transfected with TEL fused PDGFRalpha assessed as cell growth inhibition incubated for 72 hrs by CCK-8 assay. Format: functional. The procedure, abridged:
as §1

The test system of data set [9] is MV4-11. Kind of data set: Antiproliferative activity against human MV4-11 cells transfected with FLT3-ITD mutant assessed as cell growth inhibition incubated for 72 hrs by CCK-8 assay. The data set is classed as functional. Put shortly:
(§2)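 Cells kept at 37 °C, 5% CO2. MV4-11 grown in IMDM with 10% FBS. MOLM13, MOLM14, U937 and HL-60 grown in RPMI 1640 with 10% FBS. OCI-AML-2 grown in α-MEM with 20% FBS. Seeded at 1500-3000 cells/well and exposed to a concentration series for 72 h. Viability read by CCK8 absorbance at 450 nm.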

For data set [10], the system named is MOLM-13. Kind of data set: Antiproliferative activity against human MOLM-13 cells transfected with FLT3-ITD mutant assessed as cell growth inhibition incubated for 72 hrs by CCK-8 assay. The data set is classed as functional. Put shortly: as §2
The test system of data set [11] is HL-60. Kind of data set: Antiproliferative activity against human HL-60 cells transfected with wild type FLT3 assessed as cell growth inhibition incubated for 72 hrs by CCK-8 assay. The data set is classed as functional. The procedure, abridged:
as §2

Data set [12] concerns MV4-11. Briefly: Downregulation of c-Myc protein expression in human MV4-11 cells harboring FLT3-ITD mutant incubated for 4 hrs by Western blot analysis. The data set is classed as functional, cell-based. To be noted: dose 0.01-3 µM. The procedure, abridged: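 Cells were exposed to the compound at a series of concentrations for 4 h, and whole-cell lysates were analysed by Western blot. MV4-11 cells were grown in IMDM with 10% FBS. MOLM13 and MOLM14 cells were grown in RPMI 1640 with 10% FBS. All cultures were kept at 37 °C with 5% CO2.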
(In general: Immunoblotting shows a protein as a band on a membrane.)

Data set [13] has as its system MOLM-13. Briefly: Induction of apoptosis in human MOLM-13 cells harboring FLT3-ITD mutant assessed as increase in cleaved caspase-3 level incubated for 24 hrs by Western blot analysis. Format: functional, cell-based. Conditions: dose 0.1-3 µM.
In data set [14] the test system is MOLM-14. Briefly: Induction of apoptosis in human MOLM-14 cells harboring FLT3-ITD mutant assessed as increase in cleaved caspase-3 level incubated for 24 hrs by Western blot analysis. Conditions: dose 0.1-3 µM. Format: functional, cell-based.
Data set [15] can be described thus: Cytotoxicity against human PBMC cells assessed as reduction in cell viability at 5 uM. The data set is classed as toxicity, cell-based.

In general, AUC(0-inf) refers to total exposure, with the tail of the curve extrapolated. Read a high AUC(0-inf) as more exposure. What is called GI50 is the concentration giving 50% growth inhibition. As a reminder, the IC50 is the midpoint of a concentration-inhibition curve. Low readings indicate greater potency, high ones weaker potency. For `CC(=O)Nc1cc(Oc2ccc(NC(=O)Cc3ccccc3C(F)(F)F)cc2)ncn1`, in [1], the AUC(0-inf) stood at 28000 ng·h/mL. For the same compound, the Activity entry is “Dose-Dependent Effect” in [2]; 3.3% in data set [4]; 2.4% in data set [5]; “Dose-Dependent Effect” in data set [12]; “Dose-Dependent Effect” in [13]; “Dose-Dependent Effect” in [14]. In addition, in data set [15], the Activity result is given as “Non-Toxic”. Also, the GI50 is 7.5 µM in data set [3]; 7 nM in [8]; 284 nM in [9]; 466 nM in data set [10]; more than 10 µM in [11]. In addition, the figures for the IC50 in data set [6] and in data set [7] were 207 nM and 90.8 nM, respectively.
